In brackets after ≈: the same amount, converted by molar mass. Activity calls are given as the source filed them. No cut-off for these calls is given here. Bridge positions count the residues as written; N and C are the ends. Peptide text beside a SMILES is read from it. I, II: the chains in the order shown.
Legend:
Staphylococcus aureus [1] = test: Antimicrobial activity against methicillin-resistant Staphylococcus aureus CCARM 3696 by radial diffusion assay; type: functional, organism-based
In short: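 Radial diffusion. Washed mid-log MRSA (4 × 10^6 CFU) was mixed into 10 ml underlay of 1% agarose and 0.03% TSB in 9 mM NaP/1 mM sodium citrate, pH 7.4. Wells 3 mm wide received 5 μl of peptide at 200 μg/ml in 0.01% acetic acid. After 3 h at 37°C, a 1% agarose/6% TSB overlay was added and plates were incubated overnight. Clear zone diameter was read in units, 0.1 mm = 1 unit.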

Listeria monocytogenes = test: Antimicrobial activity against Listeria monocytogenes KCTC 19111 after 18 hrs by broth dilution method; type: functional; settings: KCTC 19111, 18 h
In short: (§1)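 Broth microdilution following CLSI recommendations. Bacteria were grown overnight to stationary phase in Mueller-Hinton broth, then diluted in fresh MHB to 2 × 10^5 CFU/ml. Peptide or antibiotic stocks of 640 μg/ml in 0.01% acetic acid were serially 2-fold diluted to 10 μg/ml, and each was added to the bacterial suspension at 11 μl per 100 μl. Plates were incubated 18 h at 37°C. MIC was taken as the lowest concentration giving no visible turbidity, in triplicate.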

Klebsiella oxytoca = test: Antimicrobial activity against Klebsiella oxytoca KCTC 1686 after 18 hrs by broth dilution method; type: functional; settings: KCTC 1686, 18 h; in short: as §1
Staphylococcus aureus [2] = test: Antimicrobial activity against methicillin-resistant Staphylococcus aureus CCARM 3696 by colony count assay incubated with trypsin for 20 mins; type: functional, organism-based
In short: (§2)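 Peptide (20 μg) was incubated at 37°C with 50 nM trypsin in 100 μl of 10 mM sodium phosphate, then heated 10 min at 80°C and cooled. MRSA (100 μl, 2 × 10^7 CFU/ml) was added for 5 min. Aliquots were plated on TSA (1.5% agarose, 3% TSB in NaP) and counted after overnight growth at 37°C. Read-out was CFU/ml; repeated three times on different days.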

Citrobacter freundii = test: Antimicrobial activity against Citrobacter freundii KCTC 2359 after 18 hrs by broth dilution method; type: functional; settings: KCTC 2359, 18 h; in short: as §1
Staphylococcus aureus [3] = test: Antimicrobial activity against methicillin-resistant Staphylococcus aureus CCARM 3696 after 18 hrs by broth dilution method; type: functional; settings: CCARM 3696, 18 h
In short: (§3)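 Broth dilution per CLSI. Bacteria were grown overnight to stationary phase in Mueller-Hinton broth and diluted in fresh MHB to 2 × 10^5 CFU/ml. Stocks at 640 μg/ml in 0.01% acetic acid were 2-fold serially diluted to 10 μg/ml, and 11 μl was added to 100 μl of bacteria. After 18 h at 37°C, MIC was the lowest concentration with no visible turbidity. Run in triplicate.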

Micrococcus luteus = test: Antimicrobial activity against Micrococcus luteus KCTC 9341 after 18 hrs by broth dilution method; type: functional; settings: KCTC 9341, 18 h; in short: as §1
Pseudomonas aeruginosa = test: Antimicrobial activity against multidrug-resistant Pseudomonas aeruginosa CCARM 2161 after 18 hrs by broth dilution method; type: functional; settings: CCARM 2161, 18 h; in short: as §3
Bacillus subtilis = test: Antimicrobial activity against Bacillus subtilis KCTC 2213 after 18 hrs by broth dilution method; type: functional; settings: KCTC 2213, 18 h; in short: as §1
Enterococcus faecium = test: Antimicrobial activity against vancomycin-resistant Enterococcus faecium CCARM 5028 after 18 hrs by broth dilution method; type: functional; settings: CCARM 5028, 18 h; in short: as §3
Staphylococcus aureus [4] = test: Antimicrobial activity against methicillin-resistant Staphylococcus aureus CCARM 3696 by colony count assay incubated with trypsin for 10 mins; type: functional, organism-based; in short: as §2
Staphylococcus aureus [5] = test: Antimicrobial activity against methicillin-resistant Staphylococcus aureus CCARM 3696 by radial diffusion assay incubated with trypsin; type: functional, organism-based
Staphylococcus aureus [6] = test: Antimicrobial activity against methicillin-resistant Staphylococcus aureus CCARM 3696 by radial diffusion assay incubated with Staphylococcus aureus Culture supernatant for 1 hr; type: functional, organism-based
Staphylococcus aureus [7] = test: Antimicrobial activity against methicillin-resistant Staphylococcus aureus CCARM 3696 by colony count assay incubated with trypsin for 1 hr; type: functional, organism-based; in short: as §2
Staphylococcus aureus [8] = test: Antimicrobial activity against methicillin-resistant Staphylococcus aureus CCARM 3696 by radial diffusion assay incubated with Pseudomonas aeruginosa Culture supernatant for 1 hr; type: functional, organism-based
Staphylococcus aureus [9] = test: Antimicrobial activity against methicillin-resistant Staphylococcus aureus CCARM 3696 by radial diffusion assay incubated with matrix metalloprotease 7 for 1 hr; type: functional, organism-based
Staphylococcus aureus [10] = test: Antimicrobial activity against methicillin-resistant Staphylococcus aureus CCARM 3696 by radial diffusion assay incubated with chymotrypsin for 1 hr; type: functional, organism-based
Salmonella enterica = test: Antimicrobial activity against Salmonella enterica KCTC 2930 after 18 hrs by broth dilution method; type: functional; settings: KCTC 2930, 18 h; in short: as §1
Escherichia coli = test: Antimicrobial activity against Escherichia coli KCTC 1039 after 18 hrs by broth dilution method; type: functional; settings: KCTC 1039, 18 h; in short: as §1
Staphylococcus aureus [11] = test: Antimicrobial activity against methicillin-resistant Staphylococcus aureus CCARM 3696 by radial diffusion assay incubated with chymotrypsin; type: functional, organism-based

## CC(C)C[C@H](NC(=O)CNC(=O)[C@H](Cc1cnc[nH]1)NC(=O)[C@H](Cc1cnc[nH]1)NC(=O)[C@H](CC(C)C)NC(=O)[C@H](CC(C)C)NC(=O)[C@H](C)NC(=O)[C@H](CCCCN)NC(=O)[C@@H](N)CCCCN)C(=O)N[C@@H](CC(N)=O)C(=O)N[C@@H](CSSC[C@H](NC(=O)[C@H](CC(N)=O)NC(=O)[C@H](CC(C)C)NC(=O)CNC(=O)[C@H](Cc1cnc[nH]1)NC(=O)[C@@H](N)Cc1cnc[nH]1)C(=O)N[C@@H](C)C(=O)N[C@@H](CCCCN)C(=O)NCC(=O)N[C@H](C(=O)N[C@@H](CC(C)C)C(=O)N[C@@H](C)C(N)=O)C(C)C)C(=O)N[C@@H](C)C(=O)N[C@@H](CCCCN)C(=O)NCC(=O)N[C@H](C(=O)N[C@@H](CC(C)C)C(=O)N[C@@H](C)C(N)=O)C(C)C (I: H-KKALLHHGLNCAKGVLA-NH2 / II: H-HHGLNCAKGVLA-NH2; disulfide I:11-II:6)
Staphylococcus aureus [1]
  Activity: inactive

## CC(C)C[C@H](NC(=O)CNC(=O)[C@H](Cc1cnc[nH]1)NC(=O)[C@H](Cc1cnc[nH]1)NC(=O)[C@H](CC(C)C)NC(=O)[C@H](CC(C)C)NC(=O)[C@H](C)NC(=O)[C@H](CCCCN)NC(=O)[C@H](CCCCN)NC(=O)[C@H](Cc1c[nH]c2ccccc12)NC(=O)[C@@H](N)CCCCN)C(=O)N[C@@H](CC(N)=O)C(=O)N[C@@H](CSSC[C@H](NC(=O)[C@H](CC(N)=O)NC(=O)[C@H](CC(C)C)NC(=O)CNC(=O)[C@H](Cc1cnc[nH]1)NC(=O)[C@@H](N)Cc1cnc[nH]1)C(=O)N[C@@H](C)C(=O)N[C@@H](CCCCN)C(=O)NCC(=O)N[C@H](C(=O)N[C@@H](CC(C)C)C(=O)N[C@@H](C)C(N)=O)C(C)C)C(=O)N[C@@H](C)C(=O)N[C@@H](CCCCN)C(=O)NCC(=O)N[C@H](C(=O)N[C@@H](CC(C)C)C(=O)N[C@@H](C)C(N)=O)C(C)C (I: H-KWKKALLHHGLNCAKGVLA-NH2 / II: H-HHGLNCAKGVLA-NH2; disulfide I:13-II:6)
Staphylococcus aureus [1]
  Activity: Active

## CC(C)C[C@H](NC(=O)CNC(=O)[C@H](Cc1cnc[nH]1)NC(=O)[C@H](Cc1cnc[nH]1)NC(=O)[C@H](CC(C)C)NC(=O)[C@H](CC(C)C)NC(=O)[C@H](C)NC(=O)[C@H](CCCCN)NC(=O)[C@H](CCCCN)NC(=O)[C@H](Cc1c[nH]c2ccccc12)NC(=O)[C@@H](N)CCCCN)C(=O)N[C@@H](CC(N)=O)C(=O)N[C@@H](CSSC[C@H](NC(=O)[C@H](CC(N)=O)NC(=O)[C@H](CC(C)C)NC(=O)CNC(=O)[C@H](Cc1cnc[nH]1)NC(=O)[C@H](Cc1cnc[nH]1)NC(=O)[C@H](CC(C)C)NC(=O)[C@H](CC(C)C)NC(=O)[C@H](C)NC(=O)[C@H](CCCCN)NC(=O)[C@@H](N)CCCCN)C(=O)N[C@@H](C)C(=O)N[C@@H](CCCCN)C(=O)NCC(=O)N[C@H](C(=O)N[C@@H](CC(C)C)C(=O)N[C@@H](C)C(N)=O)C(C)C)C(=O)N[C@@H](C)C(=O)N[C@@H](CCCCN)C(=O)NCC(=O)N[C@H](C(=O)N[C@@H](CC(C)C)C(=O)N[C@@H](C)C(N)=O)C(C)C (I: H-KWKKALLHHGLNCAKGVLA-NH2 / II: H-KKALLHHGLNCAKGVLA-NH2; disulfide I:13-II:11)
Staphylococcus aureus [1]
  Activity: Active

## CC(C)C[C@H](NC(=O)CNC(=O)[C@H](Cc1cnc[nH]1)NC(=O)[C@H](Cc1cnc[nH]1)NC(=O)[C@H](CC(C)C)NC(=O)[C@H](CC(C)C)NC(=O)[C@H](C)NC(=O)[C@H](CCCCN)NC(=O)[C@H](CCCCN)NC(=O)[C@H](Cc1c[nH]c2ccccc12)NC(=O)[C@@H](N)CCCCN)C(=O)N[C@@H](CC(N)=O)C(=O)N[C@@H](CSSC[C@H](NC(=O)[C@H](CC(N)=O)NC(=O)[C@H](CC(C)C)NC(=O)CNC(=O)[C@H](Cc1cnc[nH]1)NC(=O)[C@H](Cc1cnc[nH]1)NC(=O)[C@H](CC(C)C)NC(=O)[C@H](CC(C)C)NC(=O)[C@H](C)NC(=O)[C@H](CCCCN)NC(=O)[C@H](CCCCN)NC(=O)[C@H](Cc1c[nH]c2ccccc12)NC(=O)[C@@H](N)CCCCN)C(=O)N[C@@H](C)C(=O)N[C@@H](CCCCN)C(=O)NCC(=O)N[C@H](C(=O)N[C@@H](CC(C)C)C(=O)N[C@@H](C)C(=O)O)C(C)C)C(=O)N[C@@H](C)C(=O)N[C@@H](CCCCN)C(=O)NCC(=O)N[C@H](C(=O)N[C@@H](CC(C)C)C(=O)N[C@@H](C)C(N)=O)C(C)C (I: H-KWKKALLHHGLNCAKGVLA-NH2 / II: H-KWKKALLHHGLNCAKGVLA-OH; disulfide I:13-II:13)
Listeria monocytogenes
  MIC: 2 µg/mL (≈ 0.479 µM)
Klebsiella oxytoca
  MIC: 2 µg/mL (≈ 0.479 µM)
Staphylococcus aureus [2]
  Activity: inactive
Citrobacter freundii
  MIC: 4 µg/mL (≈ 0.959 µM)
Staphylococcus aureus [3]
  MIC: 4 µg/mL (≈ 0.959 µM)
Micrococcus luteus
  MIC: 4 µg/mL (≈ 0.959 µM)
Pseudomonas aeruginosa
  MIC: 4 µg/mL (≈ 0.959 µM)
Bacillus subtilis
  MIC: 2 µg/mL (≈ 0.479 µM)
Enterococcus faecium
  MIC: 2 µg/mL (≈ 0.479 µM)
Staphylococcus aureus [4]
  Activity: inactive
Staphylococcus aureus [5]
  Activity: inactive
Staphylococcus aureus [6]
  Activity: inactive
Staphylococcus aureus [7]
  Activity: Active
Staphylococcus aureus [8]
  Activity: inactive
Staphylococcus aureus [9]
  Activity: Active
Staphylococcus aureus [10]
  Activity: Active
Salmonella enterica
  MIC: 2 µg/mL (≈ 0.479 µM)
Escherichia coli
  MIC: 2 µg/mL (≈ 0.479 µM)

## CC(C)C[C@H](NC(=O)CNC(=O)[C@H](Cc1cnc[nH]1)NC(=O)[C@H](Cc1cnc[nH]1)NC(=O)[C@H](CC(C)C)NC(=O)[C@H](CC(C)C)NC(=O)[C@H](C)NC(=O)[C@H](CCCCN)NC(=O)[C@H](CCCCN)NC(=O)[C@H](Cc1c[nH]c2ccccc12)NC(=O)[C@@H](N)CCCCN)C(=O)N[C@@H](CC(N)=O)C(=O)N[C@@H](CSSC[C@H](NC(=O)[C@H](CC(N)=O)NC(=O)[C@H](CC(C)C)NC(=O)CNC(=O)[C@H](Cc1cnc[nH]1)NC(=O)[C@H](Cc1cnc[nH]1)NC(=O)[C@@H](N)CC(C)C)C(=O)N[C@@H](C)C(=O)N[C@@H](CCCCN)C(=O)NCC(=O)N[C@H](C(=O)N[C@@H](CC(C)C)C(=O)N[C@@H](C)C(N)=O)C(C)C)C(=O)N[C@@H](C)C(=O)N[C@@H](CCCCN)C(=O)NCC(=O)N[C@H](C(=O)N[C@@H](CC(C)C)C(=O)N[C@@H](C)C(N)=O)C(C)C (I: H-KWKKALLHHGLNCAKGVLA-NH2 / II: H-LHHGLNCAKGVLA-NH2; disulfide I:13-II:7)
Staphylococcus aureus [1]
  Activity: Active

## CC(C)C[C@H](NC(=O)CNC(=O)[C@H](Cc1cnc[nH]1)NC(=O)[C@H](Cc1cnc[nH]1)NC(=O)[C@H](CC(C)C)NC(=O)[C@H](CC(C)C)NC(=O)[C@H](C)NC(=O)[C@H](CC(N)=O)NC(=O)[C@H](CC(C)C)NC(=O)[C@H](Cc1c[nH]c2ccccc12)NC(=O)[C@@H](N)CCCCN)C(=O)N[C@@H](CC(N)=O)C(=O)N[C@@H](CSSC[C@H](NC(=O)[C@H](CC(N)=O)NC(=O)[C@H](CC(C)C)NC(=O)CNC(=O)[C@H](Cc1cnc[nH]1)NC(=O)[C@@H](N)Cc1cnc[nH]1)C(=O)N[C@@H](C)C(=O)N[C@@H](CCCCN)C(=O)NCC(=O)N[C@H](C(=O)N[C@@H](CC(C)C)C(=O)N[C@@H](C)C(N)=O)C(C)C)C(=O)N[C@@H](C)C(=O)N[C@@H](CCCCN)C(=O)NCC(=O)N[C@H](C(=O)N[C@@H](CC(C)C)C(=O)N[C@@H](C)C(N)=O)C(C)C (I: H-KWLNALLHHGLNCAKGVLA-NH2 / II: H-HHGLNCAKGVLA-NH2; disulfide I:13-II:6)
Staphylococcus aureus [11]
  Activity: Active
